8 compounds from ChEMBL document CHEMBL1134473, “Synthesis and biological evaluation of pyrrolinic isosteres of rilmenidine. Discovery of cis-/trans-dicyclopropylmethyl-(4,5-dimethyl-4,5-dihydro-3H-pyrrol-2-yl)-amine (LNP 509), an I1 imidazoline receptor selective ligand with hypotensive activity” (J Med Chem, 2001) can be followed below.

Molecules are shown by their SMILES. A value given as a limit tells only on which side of the number the result lay.

The nature of this experiment: Displacement of [3H]RX-821002 from alpha-2 adrenergic receptor of calf frontal cortex membranes. The experiment is classed as tissue-based, Bos taurus. A digest of the protocol: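 Calf frontal cortex membranes (0.5 mg protein/mL) incubated 60 min at 25 °C with 0.8 nM [3H]RX821002 plus 0.3 µM 5HT to mask 5HT1A sites, in 50 mM sodium phosphate pH 7.4, drug 10^-9 to 10^-4 M. Nonspecific binding with 10 µM phentolamine. Bound ligand separated by GF/C filtration and counted. Three experiments in triplicate; Ki by Cheng-Prusoff.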
Compound `CC1CN=C(NC(C2CC2)C2CC2)C1` (stereo not drawn) showed a Log Ki greater than -5. Then `C1CCC2N=C(NC(C3CC3)C3CC3)CC2C1` (stereo not drawn), with greater than -5; and `CC1CCC(NC(C2CC2)C2CC2)=N1` (stereo not drawn), with greater than -5; and `CCC1CCC(NC(C2CC2)C2CC2)=N1` (stereo not drawn), with greater than -5.

On to `CC1CC(NC(C2CC2)C2CC2)=NC1C` (mixture of isomers), for which the Log Ki was greater than -5. `C1CN=C(NC(C2CC2)C2CC2)C1` had a Log Ki greater than -5. Take `CC1CCN=C1NC(C1CC1)C1CC1` (stereo not drawn): the Log Ki is greater than -5. As for `C1COC(NC(C2CC2)C2CC2)=N1` [RILMENIDINE], the “Log Ki” value was -7.25.
